Test [1] has as its target Sodium channel protein type 9 subunit alpha (Homo sapiens, UniProt Q15858). The test is described as follows: Inhibition of human Nav1.7 expressed in HEK293 cells assessed as inward peak current by ion-works quattro patch clamp electrophysiology method. Format: cell-based. (In general: The patch-clamp technique gives a direct electrical read-out from membranes.)
Test [2] addresses Sodium channel protein type 5 subunit alpha (Homo sapiens, UniProt Q14524). The test is described as follows: Inhibition of human Nav1.5 expressed in HEK293 cells assessed as inward peak current by ion-works quattro patch clamp electrophysiology method. Format: cell-based. In outline:
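Stable HEK293 line expressing human NaV1.5, recorded by population patch clamp on the IonWorks Quattro.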

Positions of bridges follow the written chain, without caps; N, C: chain ends. Residues, ends and D or L forms follow the SMILES beside them. Some results are limits rather than exact numbers.

The values that follow come from ChEMBL document CHEMBL3797186, “Single Residue Substitutions That Confer Voltage-Gated Sodium Ion Channel Subtype Selectivity in the NaV1.7 Inhibitory Peptide GpTx-1” (J Med Chem, 2016).

Chain of Sodium channel protein type 5 subunit alpha (Q14524 whole entry): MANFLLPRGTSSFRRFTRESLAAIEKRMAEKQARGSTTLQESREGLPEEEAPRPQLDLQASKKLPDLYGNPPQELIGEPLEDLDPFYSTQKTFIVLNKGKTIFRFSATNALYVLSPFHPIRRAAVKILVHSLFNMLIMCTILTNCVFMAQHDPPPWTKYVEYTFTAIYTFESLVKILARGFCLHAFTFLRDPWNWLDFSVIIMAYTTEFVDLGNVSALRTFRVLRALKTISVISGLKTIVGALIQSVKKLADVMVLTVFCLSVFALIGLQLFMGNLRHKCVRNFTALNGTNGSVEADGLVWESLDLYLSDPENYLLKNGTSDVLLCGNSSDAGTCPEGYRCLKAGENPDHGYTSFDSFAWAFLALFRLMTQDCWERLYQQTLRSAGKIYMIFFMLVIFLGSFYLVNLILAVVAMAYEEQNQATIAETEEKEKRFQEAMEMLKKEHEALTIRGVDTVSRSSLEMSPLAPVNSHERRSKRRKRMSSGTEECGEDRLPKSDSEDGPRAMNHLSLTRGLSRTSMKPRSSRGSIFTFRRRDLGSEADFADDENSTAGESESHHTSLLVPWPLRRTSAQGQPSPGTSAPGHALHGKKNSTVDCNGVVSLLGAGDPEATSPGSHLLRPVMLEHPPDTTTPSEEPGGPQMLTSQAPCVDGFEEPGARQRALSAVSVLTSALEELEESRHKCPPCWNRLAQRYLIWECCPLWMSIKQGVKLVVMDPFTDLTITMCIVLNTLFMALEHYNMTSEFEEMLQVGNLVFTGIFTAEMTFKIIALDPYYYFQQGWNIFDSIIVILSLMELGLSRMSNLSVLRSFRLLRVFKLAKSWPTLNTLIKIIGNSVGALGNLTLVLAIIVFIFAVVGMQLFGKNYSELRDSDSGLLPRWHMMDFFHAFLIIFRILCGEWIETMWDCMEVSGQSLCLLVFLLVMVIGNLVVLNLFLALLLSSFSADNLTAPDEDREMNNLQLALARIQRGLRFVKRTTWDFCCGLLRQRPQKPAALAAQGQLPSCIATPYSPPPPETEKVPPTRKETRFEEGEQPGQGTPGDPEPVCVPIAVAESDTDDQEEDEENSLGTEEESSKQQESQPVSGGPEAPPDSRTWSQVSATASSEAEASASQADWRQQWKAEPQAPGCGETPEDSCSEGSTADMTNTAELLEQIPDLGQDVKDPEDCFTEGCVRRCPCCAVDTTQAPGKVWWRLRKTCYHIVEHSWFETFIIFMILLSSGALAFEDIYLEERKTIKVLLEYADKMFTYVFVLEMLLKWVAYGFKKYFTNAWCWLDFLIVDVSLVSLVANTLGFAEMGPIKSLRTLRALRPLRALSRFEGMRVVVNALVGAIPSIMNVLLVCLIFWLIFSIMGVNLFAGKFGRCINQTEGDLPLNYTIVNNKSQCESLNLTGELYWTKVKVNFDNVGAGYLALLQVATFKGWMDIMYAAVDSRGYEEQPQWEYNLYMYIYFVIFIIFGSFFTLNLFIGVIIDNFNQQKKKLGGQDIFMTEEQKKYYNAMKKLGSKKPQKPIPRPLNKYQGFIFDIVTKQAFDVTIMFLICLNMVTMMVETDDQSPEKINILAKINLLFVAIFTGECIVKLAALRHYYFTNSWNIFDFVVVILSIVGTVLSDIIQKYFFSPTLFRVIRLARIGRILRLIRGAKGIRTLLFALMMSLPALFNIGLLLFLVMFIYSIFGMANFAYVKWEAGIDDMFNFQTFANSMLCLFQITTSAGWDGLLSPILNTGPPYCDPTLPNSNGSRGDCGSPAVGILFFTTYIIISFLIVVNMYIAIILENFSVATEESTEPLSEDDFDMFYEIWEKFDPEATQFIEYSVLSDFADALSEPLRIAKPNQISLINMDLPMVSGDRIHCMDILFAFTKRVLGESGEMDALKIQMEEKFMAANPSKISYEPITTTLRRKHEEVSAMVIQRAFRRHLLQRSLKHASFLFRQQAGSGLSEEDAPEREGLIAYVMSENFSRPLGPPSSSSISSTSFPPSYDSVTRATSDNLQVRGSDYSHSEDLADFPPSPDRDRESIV
Chain of Sodium channel protein type 9 subunit alpha (Q15858 whole entry): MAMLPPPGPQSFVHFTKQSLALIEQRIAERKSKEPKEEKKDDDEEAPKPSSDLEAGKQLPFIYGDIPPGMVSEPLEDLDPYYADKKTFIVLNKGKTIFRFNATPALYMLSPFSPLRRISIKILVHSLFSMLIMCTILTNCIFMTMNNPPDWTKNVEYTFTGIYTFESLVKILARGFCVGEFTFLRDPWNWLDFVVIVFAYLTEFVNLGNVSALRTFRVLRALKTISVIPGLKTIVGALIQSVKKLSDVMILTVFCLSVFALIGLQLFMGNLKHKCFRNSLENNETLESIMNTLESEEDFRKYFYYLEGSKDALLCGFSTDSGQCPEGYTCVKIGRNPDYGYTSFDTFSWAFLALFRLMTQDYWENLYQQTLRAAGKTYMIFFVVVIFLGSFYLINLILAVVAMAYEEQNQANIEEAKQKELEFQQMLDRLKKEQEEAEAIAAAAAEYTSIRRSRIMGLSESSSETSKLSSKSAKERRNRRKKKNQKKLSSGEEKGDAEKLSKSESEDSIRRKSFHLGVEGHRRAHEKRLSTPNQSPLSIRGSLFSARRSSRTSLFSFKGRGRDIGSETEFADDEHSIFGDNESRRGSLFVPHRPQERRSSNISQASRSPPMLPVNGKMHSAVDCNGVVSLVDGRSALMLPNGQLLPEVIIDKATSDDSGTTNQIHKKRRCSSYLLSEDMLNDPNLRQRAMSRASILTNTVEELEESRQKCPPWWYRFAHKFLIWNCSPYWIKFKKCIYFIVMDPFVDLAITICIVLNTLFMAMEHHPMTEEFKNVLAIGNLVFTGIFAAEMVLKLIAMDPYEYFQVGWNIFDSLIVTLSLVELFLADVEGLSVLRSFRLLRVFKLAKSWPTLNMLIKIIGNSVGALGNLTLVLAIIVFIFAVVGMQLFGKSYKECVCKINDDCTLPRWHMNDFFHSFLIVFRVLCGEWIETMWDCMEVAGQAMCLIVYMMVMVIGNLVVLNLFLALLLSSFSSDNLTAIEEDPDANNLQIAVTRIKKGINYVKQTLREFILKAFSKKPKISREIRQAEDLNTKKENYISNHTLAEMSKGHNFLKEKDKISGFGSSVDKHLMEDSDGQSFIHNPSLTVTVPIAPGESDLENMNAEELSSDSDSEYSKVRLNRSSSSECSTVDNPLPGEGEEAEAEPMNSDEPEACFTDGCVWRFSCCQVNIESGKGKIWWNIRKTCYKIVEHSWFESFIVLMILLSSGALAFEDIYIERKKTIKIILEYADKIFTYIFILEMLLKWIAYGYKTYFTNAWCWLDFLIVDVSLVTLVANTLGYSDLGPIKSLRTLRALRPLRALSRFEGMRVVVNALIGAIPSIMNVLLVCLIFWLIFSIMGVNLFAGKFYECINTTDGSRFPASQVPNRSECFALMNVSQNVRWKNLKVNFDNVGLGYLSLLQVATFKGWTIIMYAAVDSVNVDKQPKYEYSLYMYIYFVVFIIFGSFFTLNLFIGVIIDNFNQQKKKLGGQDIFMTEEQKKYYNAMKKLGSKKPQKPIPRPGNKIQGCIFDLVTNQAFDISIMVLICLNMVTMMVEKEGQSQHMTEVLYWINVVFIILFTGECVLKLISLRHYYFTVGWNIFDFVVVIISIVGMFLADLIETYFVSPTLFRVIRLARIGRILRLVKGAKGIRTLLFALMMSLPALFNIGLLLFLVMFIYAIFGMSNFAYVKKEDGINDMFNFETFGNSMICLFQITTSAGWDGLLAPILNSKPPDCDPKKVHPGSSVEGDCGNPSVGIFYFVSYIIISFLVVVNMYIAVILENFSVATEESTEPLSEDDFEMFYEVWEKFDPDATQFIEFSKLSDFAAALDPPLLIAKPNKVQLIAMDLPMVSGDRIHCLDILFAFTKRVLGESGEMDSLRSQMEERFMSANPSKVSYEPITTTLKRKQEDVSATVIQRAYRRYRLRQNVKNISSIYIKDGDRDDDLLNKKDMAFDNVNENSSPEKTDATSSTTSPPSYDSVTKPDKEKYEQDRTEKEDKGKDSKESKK

What is called IC50 is the point on the concentration scale where inhibition reaches its midpoint. Turning to `CC[C@H](C)[C@@H]1NC(=O)[C@@H]2CSSC[C@@H]3NC(=O)[C@H](C(C)C)NC(=O)[C@H](CC(C)C)NC(=O)[C@H](CC(N)=O)NC(=O)[C@@H]4CCCN4C(=O)[C@H](CCCNC(=N)N)NC(=O)[C@H](CSSC[C@H](NC(=O)[C@@H](N)CC(=O)O)C(=O)N[C@@H](CC(C)C)C(=O)NCC(=O)N[C@@H](Cc4ccccc4)C(=O)N[C@@H](CCSC)C(=O)N[C@@H](CCCNC(=N)N)C(=O)N[C@@H](CCCCN)C(=O)N2)NC(=O)[C@H](CSSC[C@@H](C(=O)N[C@@H](CCCCN)C(=O)N[C@@H](Cc2ccc(O)cc2)C(=O)N[C@H](C(=O)N[C@@H](Cc2ccccc2)C(N)=O)C(C)C)NC(=O)[C@H](Cc2c[nH]c4ccccc24)NC(=O)[C@H](CCCCN)NC(=O)[C@H](Cc2cnc[nH]2)NC(=O)[C@H](CCCCN)NC(=O)[C@H](CCCNC(=N)N)NC(=O)[C@H](CO)NC3=O)NC(=O)[C@H](CCCCN)NC(=O)[C@H](CC(=O)O)NC(=O)[C@H](CC(N)=O)NC(=O)[C@H](CC(=O)O)NC(=O)[C@@H]2CCCN2C1=O` (H-DCLGFMRKCIPDNDKCCRPNLVCSRKHKWCKYVF-NH2; disulfide 2-17, 9-23, 16-30), the half-inhibitory concentration (IC50) in test [1] was 0.04 µM; in test [2], greater than 5 µM.

Turning to `CC[C@H](C)[C@@H]1NC(=O)[C@@H]2CSSC[C@@H]3NC(=O)[C@H](C(C)C)NC(=O)[C@H](CC(C)C)NC(=O)[C@H](CC(N)=O)NC(=O)[C@@H]4CCCN4C(=O)[C@H](CCCNC(=N)N)NC(=O)[C@H](CSSC[C@H](NC(=O)[C@@H](N)CC(=O)O)C(=O)N[C@@H](CC(C)C)C(=O)NCC(=O)N[C@@H](Cc4ccccc4)C(=O)N[C@@H](CCSC)C(=O)N[C@@H](CCCNC(=N)N)C(=O)N[C@@H](CCCCN)C(=O)N2)NC(=O)[C@H](CSSC[C@@H](C(=O)N[C@@H](CCCCN)C(=O)N[C@@H](Cc2ccc(O)cc2)C(=O)N[C@H](C(=O)N[C@@H](Cc2ccccc2)C(N)=O)C(C)C)NC(=O)[C@H](Cc2c[nH]c4ccccc24)NC(=O)[C@H](CCCCN)NC(=O)[C@H](Cc2cnc[nH]2)NC(=O)[C@H](CCCNC(=N)N)NC(=O)[C@H](CCCNC(=N)N)NC(=O)[C@H](CO)NC3=O)NC(=O)[C@H](CCCCN)NC(=O)[C@H](CC(=O)O)NC(=O)[C@H](CC(N)=O)NC(=O)[C@H](CC(=O)O)NC(=O)[C@@H]2CCCN2C1=O` (H-DCLGFMRKCIPDNDKCCRPNLVCSRRHKWCKYVF-NH2; disulfide 2-17, 9-23, 16-30), the IC50 in test [1] turned out to be 0.04 µM; in test [2], 3.5 µM.

Consider `CC[C@H](C)[C@@H]1NC(=O)[C@@H]2CSSC[C@@H]3NC(=O)[C@H](C(C)C)NC(=O)[C@H](CC(C)C)NC(=O)[C@H](CC(N)=O)NC(=O)[C@@H]4CCCN4C(=O)[C@H](CCCNC(=N)N)NC(=O)[C@H](CSSC[C@H](NC(=O)[C@@H](N)CC(=O)O)C(=O)N[C@@H](CC(C)C)C(=O)NCC(=O)N[C@@H](Cc4ccccc4)C(=O)N[C@@H](CCSC)C(=O)N[C@@H](CCCNC(=N)N)C(=O)N[C@@H](CCCCN)C(=O)N2)NC(=O)[C@H](CSSC[C@@H](C(=O)N[C@@H](CCCCN)C(=O)N[C@@H](Cc2ccc(O)cc2)C(=O)N[C@H](C(=O)N[C@@H](Cc2ccccc2)C(N)=O)C(C)C)NC(=O)[C@H](Cc2c[nH]c4ccccc24)NC(=O)[C@H](CCCCN)NC(=O)[C@H](CCC(=O)O)NC(=O)[C@H]([C@@H](C)O)NC(=O)[C@H](CCCNC(=N)N)NC(=O)[C@H](CO)NC3=O)NC(=O)[C@H](CCCCN)NC(=O)[C@H](CC(=O)O)NC(=O)[C@H](CC(N)=O)NC(=O)[C@H](CC(=O)O)NC(=O)[C@@H]2CCCN2C1=O` (H-DCLGFMRKCIPDNDKCCRPNLVCSRTEKWCKYVF-NH2; disulfide 2-17, 9-23, 16-30), for which the IC50 in test [1] and in test [2] was greater than 5 µM each time.

Regarding `CC[C@H](C)[C@@H]1NC(=O)[C@@H]2CSSC[C@@H]3NC(=O)[C@H](C(C)C)NC(=O)[C@H](CC(C)C)NC(=O)[C@H](CC(N)=O)NC(=O)[C@@H]4CCCN4C(=O)[C@H](CCCNC(=N)N)NC(=O)[C@H](CSSC[C@H](NC(=O)[C@@H](N)CC(=O)O)C(=O)N[C@@H](CC(C)C)C(=O)NCC(=O)N[C@@H](Cc4ccccc4)C(=O)N[C@@H](CCSC)C(=O)N[C@@H](CCCNC(=N)N)C(=O)N[C@@H](CCCCN)C(=O)N2)NC(=O)[C@H](CSSC[C@@H](C(=O)N[C@@H](CCCCN)C(=O)N[C@@H](Cc2ccc(O)cc2)C(=O)N[C@H](C(=O)N[C@@H](Cc2ccccc2)C(N)=O)C(C)C)NC(=O)[C@H](CCCCN)NC(=O)[C@H](CCCCN)NC(=O)[C@H](Cc2cnc[nH]2)NC(=O)[C@H]([C@@H](C)O)NC(=O)[C@H](CCCNC(=N)N)NC(=O)[C@H](CO)NC3=O)NC(=O)[C@H](CCCCN)NC(=O)[C@H](CC(=O)O)NC(=O)[C@H](CC(N)=O)NC(=O)[C@H](CC(=O)O)NC(=O)[C@@H]2CCCN2C1=O` (H-DCLGFMRKCIPDNDKCCRPNLVCSRTHKKCKYVF-NH2; disulfide 2-17, 9-23, 16-30), the IC50 in test [1] and in test [2] was greater than 5 µM throughout.

As to `CC[C@H](C)[C@@H]1NC(=O)[C@@H]2CSSC[C@@H]3NC(=O)[C@H](C(C)C)NC(=O)[C@H](CC(C)C)NC(=O)[C@H](CC(N)=O)NC(=O)[C@@H]4CCCN4C(=O)[C@H](CCCNC(=N)N)NC(=O)[C@H](CSSC[C@H](NC(=O)[C@@H](N)CC(=O)O)C(=O)N[C@@H](CC(C)C)C(=O)NCC(=O)N[C@@H](Cc4ccccc4)C(=O)N[C@@H](CCSC)C(=O)N[C@@H](CCCNC(=N)N)C(=O)N[C@@H](CCCCN)C(=O)N2)NC(=O)[C@H](CSSC[C@@H](C(=O)N[C@@H](CCCCN)C(=O)N[C@@H](Cc2ccc(O)cc2)C(=O)N[C@H](C(=O)N[C@@H](Cc2ccccc2)C(N)=O)C(C)C)NC(=O)[C@H](CCCNC(=N)N)NC(=O)[C@H](CCCCN)NC(=O)[C@H](Cc2cnc[nH]2)NC(=O)[C@H]([C@@H](C)O)NC(=O)[C@H](CCCNC(=N)N)NC(=O)[C@H](CO)NC3=O)NC(=O)[C@H](CCCCN)NC(=O)[C@H](CC(=O)O)NC(=O)[C@H](CC(N)=O)NC(=O)[C@H](CC(=O)O)NC(=O)[C@@H]2CCCN2C1=O` (H-DCLGFMRKCIPDNDKCCRPNLVCSRTHKRCKYVF-NH2; disulfide 2-17, 9-23, 16-30), the IC50 in test [1] and in test [2] was greater than 5 µM throughout.

For `CC[C@H](C)[C@@H]1NC(=O)[C@@H]2CSSC[C@@H]3NC(=O)[C@H](C(C)C)NC(=O)[C@H](CC(C)C)NC(=O)[C@H](CC(N)=O)NC(=O)[C@@H]4CCCN4C(=O)[C@H](CCCNC(=N)N)NC(=O)[C@H](CSSC[C@H](NC(=O)[C@@H](N)CC(=O)O)C(=O)N[C@@H](CC(C)C)C(=O)NCC(=O)N[C@@H](Cc4ccccc4)C(=O)N[C@@H](CCSC)C(=O)N[C@@H](CCCNC(=N)N)C(=O)N[C@@H](CCCCN)C(=O)N2)NC(=O)[C@H](CSSC[C@@H](C(=O)N[C@@H](CCC(=O)O)C(=O)N[C@@H](Cc2ccc(O)cc2)C(=O)N[C@H](C(=O)N[C@@H](Cc2ccccc2)C(N)=O)C(C)C)NC(=O)[C@H](Cc2c[nH]c4ccccc24)NC(=O)[C@H](CCCCN)NC(=O)[C@H](Cc2cnc[nH]2)NC(=O)[C@H]([C@@H](C)O)NC(=O)[C@H](CCCNC(=N)N)NC(=O)[C@H](CO)NC3=O)NC(=O)[C@H](CCCCN)NC(=O)[C@H](CC(=O)O)NC(=O)[C@H](CC(N)=O)NC(=O)[C@H](CC(=O)O)NC(=O)[C@@H]2CCCN2C1=O` (H-DCLGFMRKCIPDNDKCCRPNLVCSRTHKWCEYVF-NH2; disulfide 2-17, 9-23, 16-30), the half-inhibitory concentration (IC50) in test [1] and in test [2] was greater than 5 µM in each case.

As for `CC[C@H](C)[C@@H]1NC(=O)[C@@H]2CSSC[C@@H]3NC(=O)[C@H](C(C)C)NC(=O)[C@H](CC(C)C)NC(=O)[C@H](CC(N)=O)NC(=O)[C@@H]4CCCN4C(=O)[C@H](CCCNC(=N)N)NC(=O)[C@H](CSSC[C@H](NC(=O)[C@@H](N)CC(=O)O)C(=O)N[C@@H](CC(C)C)C(=O)NCC(=O)N[C@@H](Cc4ccccc4)C(=O)N[C@@H](CCSC)C(=O)N[C@@H](CCCNC(=N)N)C(=O)N[C@@H](CCCCN)C(=O)N2)NC(=O)[C@H](CSSC[C@@H](C(=O)N[C@@H](CCCCN)C(N)=O)NC(=O)[C@H](Cc2c[nH]c4ccccc24)NC(=O)[C@H](CCCCN)NC(=O)[C@H](Cc2cnc[nH]2)NC(=O)[C@H]([C@@H](C)O)NC(=O)[C@H](CCCNC(=N)N)NC(=O)[C@H](CO)NC3=O)NC(=O)[C@H](CCCCN)NC(=O)[C@H](CC(=O)O)NC(=O)[C@H](CC(N)=O)NC(=O)[C@H](CC(=O)O)NC(=O)[C@@H]2CCCN2C1=O` (H-DCLGFMRKCIPDNDKCCRPNLVCSRTHKWCK-NH2; disulfide 2-17, 9-23, 16-30), the IC50 in test [1] and in test [2] was greater than 5 µM each time.

For `CC[C@H](C)[C@@H]1NC(=O)[C@@H]2CSSC[C@@H]3NC(=O)[C@H](C(C)C)NC(=O)[C@H](CC(C)C)NC(=O)[C@H](CC(N)=O)NC(=O)[C@@H]4CCCN4C(=O)[C@H](CCCNC(=N)N)NC(=O)[C@H](CSSC[C@H](NC(=O)[C@@H](N)CC(=O)O)C(=O)N[C@@H](CC(C)C)C(=O)NCC(=O)N[C@@H](Cc4ccccc4)C(=O)N[C@@H](CCSC)C(=O)N[C@@H](CCCNC(=N)N)C(=O)N[C@@H](CCCCN)C(=O)N2)NC(=O)[C@H](CSSC[C@@H](C(=O)N[C@@H](CCCCN)C(=O)N[C@@H](CCC(=O)O)C(=O)N[C@H](C(=O)N[C@@H](Cc2ccccc2)C(N)=O)C(C)C)NC(=O)[C@H](Cc2c[nH]c4ccccc24)NC(=O)[C@H](CCCCN)NC(=O)[C@H](Cc2cnc[nH]2)NC(=O)[C@H]([C@@H](C)O)NC(=O)[C@H](CCCNC(=N)N)NC(=O)[C@H](CO)NC3=O)NC(=O)[C@H](CCCCN)NC(=O)[C@H](CC(=O)O)NC(=O)[C@H](CC(N)=O)NC(=O)[C@H](CC(=O)O)NC(=O)[C@@H]2CCCN2C1=O` (H-DCLGFMRKCIPDNDKCCRPNLVCSRTHKWCKEVF-NH2; disulfide 2-17, 9-23, 16-30), the IC50 in test [1] and in test [2] was greater than 5 µM throughout.
